Measurements gathered from unrelated publications.
Each line is one published result; the experiments were not run side by side.
Target: Serine/threonine-protein kinase ULK2 (ULK2, Homo sapiens, UniProt Q8IYT8)
Sequence (Q8IYT8 1-1036, as in one of the studies): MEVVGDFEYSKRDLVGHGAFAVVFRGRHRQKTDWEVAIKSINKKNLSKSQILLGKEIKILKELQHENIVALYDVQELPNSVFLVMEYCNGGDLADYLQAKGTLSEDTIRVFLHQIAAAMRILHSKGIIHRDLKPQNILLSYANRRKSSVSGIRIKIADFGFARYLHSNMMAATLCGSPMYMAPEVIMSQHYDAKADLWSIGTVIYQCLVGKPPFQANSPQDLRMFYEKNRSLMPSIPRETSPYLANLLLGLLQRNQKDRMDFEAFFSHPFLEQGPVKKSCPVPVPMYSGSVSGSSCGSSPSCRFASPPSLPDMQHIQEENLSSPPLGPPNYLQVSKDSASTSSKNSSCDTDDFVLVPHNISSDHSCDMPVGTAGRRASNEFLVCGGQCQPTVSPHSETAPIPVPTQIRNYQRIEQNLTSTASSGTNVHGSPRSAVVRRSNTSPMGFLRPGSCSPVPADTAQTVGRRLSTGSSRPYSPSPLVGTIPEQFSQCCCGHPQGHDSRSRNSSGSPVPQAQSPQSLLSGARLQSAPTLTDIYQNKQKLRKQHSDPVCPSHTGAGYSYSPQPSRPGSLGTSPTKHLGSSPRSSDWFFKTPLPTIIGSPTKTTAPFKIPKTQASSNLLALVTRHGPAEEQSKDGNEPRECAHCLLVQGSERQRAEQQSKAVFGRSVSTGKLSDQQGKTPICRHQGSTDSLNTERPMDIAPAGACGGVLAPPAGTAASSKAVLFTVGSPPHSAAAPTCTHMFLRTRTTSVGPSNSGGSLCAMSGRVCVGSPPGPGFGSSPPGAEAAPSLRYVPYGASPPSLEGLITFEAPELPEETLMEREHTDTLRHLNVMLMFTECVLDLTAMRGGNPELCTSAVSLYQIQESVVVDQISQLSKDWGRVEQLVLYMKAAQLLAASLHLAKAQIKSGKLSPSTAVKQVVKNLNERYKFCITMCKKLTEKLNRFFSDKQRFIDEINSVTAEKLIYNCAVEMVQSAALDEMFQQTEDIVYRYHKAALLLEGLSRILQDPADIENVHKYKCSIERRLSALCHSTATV

NS(=O)(=O)c1cc(NC(=O)C2(c3ccccc3Cl)CC2)ccc1Oc1cccc(Cl)c1 has a remaining binding of 100% (cell-free assay, competition with immobilised ligand; 1 µM).
Cc1cnc(Nc2ccc(C(=O)N3CCC(N4CCCC4)CC3)cc2)nc1-c1cc2ccccc2s1 gave a remaining binding of 12% (binding, competition with immobilised ligand; 1 µM).
For COc1cc(-c2cn(C3CCc4c(F)cccc4N(CC(F)(F)F)C3=O)nn2)ccc1-n1cnc(C)c1 (stereo not shown), the remaining binding was 100% (cell-free assay, competition with immobilised ligand; 1 µM).
The remaining binding of N#Cc1ccccc1CSc1nnc2c(n1)[nH]c1ccccc12 is reported as 94% (binding, competition with immobilised ligand; 10 µM).
The remaining binding of FC(F)(F)c1ccc2c(c1)nc(-c1cccnc1)n2C1CC1 is reported as 100% (cell-free assay, competition with immobilised ligand; 1 µM).
With C=CC(=O)N1CCC(C(=O)NCC(=O)N2CCN(c3nc(-c4cnc(N)nc4C(F)F)nc(N4CCOCC4)n3)CC2)CC1 the remaining binding was 96% (binding, competition with immobilised ligand; 1 µM).
With COc1cnc(Nc2cccc(S(N)(=O)=O)c2)nc1N1CCN(c2ccccc2)C(=O)C1 the remaining binding was 51% (binding, competition with immobilised ligand; 1 µM).
For COc1ccnn2ncc(-c3ccnc(N(C)C)n3)c12, the remaining binding was 100% (binding; 1 µM).
For O=C(NS(=O)(=O)c1ccc(NCC2CCOCC2)c([N+](=O)[O-])c1)c1ccc(N2CCN(Cc3ccc(C(F)(F)F)cc3-c3ccc(Cl)cc3)CC2)cc1Oc1cnc2[nH]ccc2c1, the remaining binding was 100% (cell-free assay, competition with immobilised ligand; 1 µM).
C[C@@H](c1ccc(-n2cnc3c(N)ncnc32)cc1)N1CCc2nn(C)c(Cc3ccccc3)c2C1=O has a remaining binding of 70% (binding, competition with immobilised ligand; 0.1 µM).
O=C(Nc1c[nH]nc1C(=O)NC1CCNCC1)c1cc(F)cc(F)c1 gave a remaining binding of 99% (binding, competition with immobilised ligand; 1 µM).
O=C(NCCCN1CCOCC1)c1ccc(Nc2nccc(-c3cc4ccccc4s3)n2)cc1 has a remaining binding of 62% (binding, competition with immobilised ligand; 1 µM).
With CCC(=O)N[C@H]1CC[C@@H](C(=O)N(C)c2ccc(-c3nc4ccccc4o3)cc2)C1 the remaining binding was 75% (cell-free assay, competition with immobilised ligand; 1 µM).
For O=C(NCCCN1CCOCC1)c1ccc(Nc2ncc(Cl)c(-c3ccc(Cl)s3)n2)cc1, the remaining binding was 24% (binding, competition with immobilised ligand; 1 µM).
For COC(=O)Nc1nc2ccc(C(=O)c3ccccc3)cc2[nH]1, the remaining binding was 30% (cell-free assay, competition with immobilised ligand; 10 µM).
For F[C@@H]1CCN(c2nccc(-c3cnn4ncccc34)n2)C1, the remaining binding was 100% (binding; 1 µM).
With COc1ccc2c(c1)O[C@H](c1ccc(OC)c(OC)c1)C[C@@H]2NC(=O)C1(c2ccc3c(c2)OC(F)(F)O3)CC1 the remaining binding was 100% (cell-free assay, competition with immobilised ligand; 1 µM).
C[C@@H]1CCN(c2nccc(-c3cnn4ncccc34)n2)C1 has a remaining binding of 69% (binding; 1 µM).
For Nc1ncc2c(n1)-c1c([nH]c3ccc(C#CC4CC4)cc13)CCCC2, the remaining binding was 100% (binding, competition with immobilised ligand; 1 µM).
CN(CCCC(F)(F)F)c1nccc(-c2cnn3ncccc23)n1 gave a remaining binding of 96% (binding; 1 µM).
The remaining binding of CCOC(=O)c1cc2cc(-c3cc(C(=O)NCc4ccc(C(=O)O)cc4)nn3C)ccc2[nH]1 is reported as 78% (cell-free assay, competition with immobilised ligand; 0.1 µM).
For CN(C)c1nccc(-c2cnc3ncccn23)n1, the remaining binding was 74% (binding; 1 µM).
C[C@@H]1CN(c2ccc3ncc(-c4ccc5[nH]nc(C6CC6)c5c4)n3n2)C[C@H](C)O1 gave a remaining binding of 92% (binding, competition with immobilised ligand; 50 nM).
The remaining binding of CSc1cccnc1N1CCN(Cc2nc3ccccc3[nH]2)CC1 is reported as 94% (cell-free assay, competition with immobilised ligand; 1 µM).
With N[C@@H]1CCN(c2nccc(-c3cnn4ncccc34)n2)C1 the remaining binding was 100% (binding; 1 µM).
